# From PubChem BioAssay
# N-glyco inh: N-linked glycosylation inhibition. D54 ERlucT glycosylation luciferase reporter, 24 h; percent of 100 nM tunicamycin response. reporter increase, % at 12.5 µM. 0.23% of 360,000 active;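 active means mean luciferase reporter signal, scaled so untreated is 0 and the glycosylation-blocking control 100, at or above a set limit in every replicate; inconclusive means mean reaches the limit but not every replicate does; inactive means mean below the limit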;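 further: luciferase carries N-glycosylation sites so blocking glycosylation raises the light; 0% = median of neutral control wells and 100% = median of 100 nM tunicamycin wells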
# ALR H2O2 inh: human ALR oxidase inhibition via reduced H2O2 | P55789 | purified ALR, DTT oxidation, H2O2 HRP-luminol luminescence | inhibition, % (concentration not given with the values) | 3.8% of 290,000 active | AID 485317;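 active means mean replicate inhibition above about 79%, with every replicate also reaching it, limit read from the data; inconclusive means only one of the two criteria met; inactive means mean below limit and not every replicate reaching it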
# Target sequence (P55789 whole entry, looked up): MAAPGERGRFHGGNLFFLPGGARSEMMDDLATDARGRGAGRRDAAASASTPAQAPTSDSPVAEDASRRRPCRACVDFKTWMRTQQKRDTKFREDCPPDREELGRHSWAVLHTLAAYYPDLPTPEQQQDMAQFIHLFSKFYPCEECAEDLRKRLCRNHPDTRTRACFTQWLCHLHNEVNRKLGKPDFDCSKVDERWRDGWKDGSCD
# T cell HTS: modulates CD8 T cell binding to vesicles; 2C CD8+ T cell-vesicle binding, flow cytometry; active compounds read low; response (vesicle binding), % at 7 µM; 0.068% of 330,000 active; AID 2052;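 active means response, share of CD8 T cells binding vesicles, and their 90th percentile fluorescence all below set limits, cut at about 80% in these data, passing the limit was not always enough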;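 further: values below 100% mean blocked vesicle binding to the CD8+ T cells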
#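 incubation = binding step 1.5 h, 37 °C, antibody labelling 20 min, ice | test system = 2C mouse CD8+ T cells | read-out basis = percent CD8+ FL2 mean versus row control | controls = Peptide-free naked vesicles (low) and QL9 vesicles with 0.7% DMSO vehicle (high) | detection = flow cytometry of vesicle-bound cells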
# Active calls of the source: *; i = inactive; ? = inconclusive; . = no result given. Only a selection was taken, and hits are over-represented in it overall.
SMILES,N-glyco inh,ALR H2O2 inh,T cell HTS
CCC(c1nc2ccccc2[nH]1)N(CCCn1ccnc1)C(=O)c1ccc(C(F)(F)F)cc1 (stereo not given),3.1,.,.
Cc1cc(Oc2ccc(N)cn2)cc(C)c1Cl,1.5,7.8,372.6
CC(Cl)C(=O)c1c[nH]c2ccccc12 (stereo not given),-2.0,3.4,332.2
Oc1cc(O)c2c(c1)O[C@H](c1ccc(O)c(O)c1)[C@@H](O)C2,2.8,95.4*,158.5
Cc1cc(C)n2ncc(C(=O)O)c2n1,0.4,11.9,287.9
O=C(CCl)N=c1sccn1Cc1ccc(Cl)cc1Cl,9.4,94.8*,355.8
Cc1cccc(Nc2c(F)c(F)c(F)c(F)c2C(=O)O)c1,0.4,13.5,312.7
O=C(NCCCn1ccnc1)C1CCCN(S(=O)(=O)c2ccc(F)cc2)C1 (stereo not given),2.2,-0.5,662.9
COc1ccc(OC)c(NC(=S)NCCN2CCOCC2)c1,0.2,-7.8,171.4
CCOC(=O)C(NC(=O)NCc1ccccc1OC)(OCC)C(F)(F)F (stereo not given),-1.2,-14.2,231.6
COc1ccc(CCNC(=O)CSc2nc3[nH]ncc3c(=O)[nH]2)cc1OC,1.8,-8.7,123.9
CCOC(=O)CCNC(=O)N1CCCC(N(C)CCc2ccc(OC)c(OC)c2)C1 (stereo not given),0.0,.,191.2
Cc1cc(C(=O)CSc2nn3c(=O)c(C(C)(C)C)nnc3s2)c(C)n1C,9.3,92.3*,271.5
O=C(CCn1c2c(c3ccccc31)CCCC2)NNC(=O)c1ccccc1C(=O)O,1.0,43.8,94.4
C=C(C)CN=c1scc(C)n1/N=C/c1ccco1,-0.7,99.1*,198.7
COc1cccc(C(=O)OCC(=O)N2CCc3ccccc3C2)c1OC,1.2,.,306.7
O=C(C1CCCN1S(=O)(=O)c1cccc2nsnc12)N1CCN(c2ccc(F)cc2)CC1 (stereo not given),0.7,72.4,477.4
CC(=O)Nc1cccc(-n2c(=O)n(Cc3ccccc3)c(=O)c3[nH]cnc32)c1,0.9,-2.0,466.1
Cc1ccc2c(CN3CCN(S(=O)(=O)c4ccccc4C(F)(F)F)CC3)cc(=O)oc2c1C,-3.5,-1.0,477.0
CCCC(=O)N1CCc2cc(-c3nc(N)sc3C)ccc21,1.3,98.2*,364.9
c1ccc(-c2nc(CSc3n[nH]c(-c4cccs4)n3)cs2)cc1,0.8,97.8*,216.1
COc1cc(/C=C2/C(=N)N3C(=NC2=O)SN=C3S(C)(=O)=O)ccc1OS(=O)(=O)c1ccccc1,.,?,352.3
S=c1[nH]nc(C2CCCCC2)n1/N=C/c1ccccc1Br,0.8,.,116.0
Cc1cc(Nc2ccccc2Cl)c2ccccc2n1,-2.1,.,110.5
Cc1ccc(N2NC(=O)/C(=C/c3ccc(-c4ccc(Cl)c(C(=O)O)c4)o3)C2=O)cc1C,0.7,-1.0,617.9
SMILES,N-glyco inh,ALR H2O2 inh,T cell HTS
COCCNCC(=O)N1CCCCCC1,0.3,.,253.4
CC1=C(C(=O)N(C)C)CC(CC(=O)NCc2cccs2)C(=O)N1CCCN1CCCC1=O (stereo not given),2.4,.,.
CC(C)c1ccccc1NC(=O)COC(=O)COc1ccccc1[N+](=O)[O-],1.9,-4.3,393.2
O=C(O/N=C1\CCS(=O)(=O)c2sccc21)c1c(F)cccc1F,3.6,0.9,309.1
O=C(NCc1cccnc1)c1ccc(COc2ccccc2Cl)cc1,-5.2,98.3*,312.2
O=C(CC(c1ccccc1)c1ccccc1)Nc1ccc(O)cc1,0.0,98.6*,237.5
CC1(C)Oc2ccc3ccc(=O)oc3c2C[C@H]1O,2.6,-11.0,250.7
N#CC1=C(N)Oc2cc(N)ccc2C1c1ccc(F)cc1 (stereo not given),6.2,98.3*,478.9
Cc1nnc2sc(SCC(=O)Nc3ccc(Br)cc3)nn2c1=O,5.8,97.3*,223.3
O=C(O)CCCN1C(=O)/C(=C\c2ccc(-c3nc4ccccc4s3)o2)SC1=S,-4.9,93.9*,279.0
CCCCN(C)C(=O)CS(=O)(=O)Cc1nc(-c2cccc(OC)c2)oc1C,3.4,98.8*,765.3
C[C@@H]1CN([C@H](C)CO)C(=O)CCCn2cc(nn2)CO[C@H]1CN(C)S(=O)(=O)c1ccc2ccccc2c1,0.9,.,.
COc1ccc(Nc2nccc(-c3cccc(N)c3)n2)cc1,-7.6,99.3*,206.7
O=C(Nc1nnc2n1CCS2)c1ccco1,1.5,-1.0,403.3
O=c1c2cc3c(nc2[nH]c(=S)n1-c1ccccc1)CCCC3,1.3,.,496.3
OC1(C(F)(F)F)CC(c2ccc3ccccc3c2)=NO1 (stereo not given),0.5,-19.7,267.5
C/C=C/c1ccc(O)c(OC)c1,2.0,.,162.3
CCN(C(=O)COC(=O)c1ccc2ccccc2n1)c1c(N)n(Cc2ccccc2)c(=O)[nH]c1=O,0.6,.,.
O=C1CCC(C(=O)N2CCCCCC2)CN1CCc1ccc(Cl)cc1 (stereo not given),-1.8,0.9,i
CC(=O)Nc1ccc(S(=O)(=O)Nc2nc3ccccc3nc2Nc2ccc(S(N)(=O)=O)cc2)cc1,1.1,-5.5,867.8
Cc1cc(NC(=O)C(C)SCC(=O)NCc2ccc(F)cc2)no1 (stereo not given),0.2,.,628.1
CC(C)(C)Cc1c(-c2ccc(C#N)cc2)nc2c(Cl)cc(C(F)(F)F)cn12,-11.5,.,.
O=C(c1nc2ccccn2c1CN1CCN(c2ccccc2O)CC1)N1CCCC1,-0.5,98.9*,207.3
CCOC(=O)N1CCC(N2C(=O)c3ccccc3C2Nc2ccccc2)CC1 (stereo not given),1.6,.,346.1
Cc1ccc(N/N=C(\C#N)C(=O)c2ccsc2)cc1,2.3,17.8,398.3
SMILES,N-glyco inh,ALR H2O2 inh,T cell HTS
COc1ccc(NC(=S)NNC(=O)c2ccco2)c(OC)c1,1.3,77.1*,493.7
COc1cc(-c2cc3nc(NCCOc4ccccc4)ccn3n2)cc(OC)c1OC,46.4*,.,.
Nc1ccc(-c2nc3ccc(N)cc3[nH]2)cc1,1.9,98.5*,625.6
COc1ccccc1/C=C1\SC(=S)N(NS(=O)(=O)c2ccccc2)C1=O,0.8,0.2,229.9
COc1ccc(Cc2c(C3CCCCC3)nc3ccc(Br)cn23)c(C)c1,2.0,.,.
CC(C)(C)NC(=O)NC(=O)CN1CCCc2ccccc21,-1.4,96.2*,587.4
C=CCN(C(=O)c1csnn1)C(C(=O)NCc1ccc(F)cc1)c1cccs1 (stereo not given),-2.9,9.9,145.1
CCSc1nc(=S)cc(C)[nH]1,-1.2,58.3,289.0
O=C(O)Cn1c(SCc2ccccc2)nc2ccccc21,0.1,-7.2,207.6
O=C(COc1ccc([N+](=O)[O-])cc1Cl)NCC1CCCO1 (stereo not given),0.7,-7.3,242.4
Nc1ccc(Cc2nc3c(ccc4ccccc43)[nH]2)cc1,2.1,40.2,309.5
O=C(COc1cccc(C(F)(F)F)c1)N1CCN(c2ccc(O)cc2)CC1,-2.7,.,161.1
Cc1cccn2c(=O)c3cc(C(=O)NCCN4CCOCC4)c(=N)n(CCc4ccccc4)c3nc12,30.9*,-10.9,402.0
CCOC(=O)N1CCC(N2C(=O)c3cc(C(=O)NC4CCCCC4)ccc3C2O)CC1 (stereo not given),-0.5,94.0*,514.0
Clc1ccc(CSc2nnc(-c3cccnc3)n2Cc2ccco2)c(Cl)c1,0.0,97.0*,302.5
